Experimental data pooled from the literature.
Each line is one published result; the experiments were not run side by side.
Target: Leukocyte tyrosine kinase receptor (LTK, Homo sapiens, UniProt P29376)

Compound	test	setting	remaining binding [%]
CCN1CCN(Cc2ccc(C(=O)Nc3ccc(C)c(Oc4ccc5c(c4)CC(=O)N5)c3)cc2C(F)(F)F)CC1	binding, competition with immobilised ligand	1 µM	100
CN(CCCC(F)(F)F)c1nccc(-c2cnn3ncccc23)n1	binding	1 µM	96
CCCOc1ccc([C@@H]2[C@@H](C(=O)O)[C@H](c3ccc4c(c3)OCO4)CN2CC(=O)Nc2c(CC)cccc2CC)cc1	cell-free assay, competition with immobilised ligand	1 µM	100
COc1ccnn2ncc(-c3ccnc(N(C)C)n3)c12	binding	1 µM	98
CS(=O)(=O)N1CCCC(NC(=O)[C@H](CCC2CCCCC2)NC(=O)c2ccc(CNc3ncnc4c3nnn4-c3ccccc3)cc2)C1 (stereo partly shown)	cell-free assay, competition with immobilised ligand	0.1 µM	100
Cc1cc(-c2cc(C(F)(F)F)ccc2O[C@H]2C[C@@]2(CNS(=O)(=O)c2ccc([N+](=O)[O-])cc2)c2ccc(F)cc2F)[nH]n1	cell-free assay, competition with immobilised ligand	0.3 µM	6.9
O=C(NCCCN1CCOCC1)c1ccc(Nc2nccc(-c3cc4ccccc4s3)n2)cc1	binding, competition with immobilised ligand	1 µM	100
N[C@@H]1CCN(c2nccc(-c3cnn4ncccc34)n2)C1	binding	1 µM	100
COc1cnc(Nc2cccc(S(N)(=O)=O)c2)nc1N1CCN(c2ccccc2)C(=O)C1	binding, competition with immobilised ligand	1 µM	91
CSc1cccnc1N1CCN(Cc2nc3ccccc3[nH]2)CC1	cell-free assay, competition with immobilised ligand	1 µM	89
Nc1ncc2c(n1)-c1c([nH]c3ccc(C#CC4CC4)cc13)CCCC2	binding, competition with immobilised ligand	1 µM	100
COc1cnc(Nc2cccc(S(N)(=O)=O)c2)nc1N1CCN(c2ccccc2)CC1	binding, competition with immobilised ligand	1 µM	100
C[C@@H]1CCN(c2nccc(-c3cnn4ncccc34)n2)C1	binding	1 µM	93
O=C(c1ccc(Nc2ncc(Cl)c(-c3ccc(Cl)s3)n2)cc1)N1CCC(N2CCCC2)CC1	binding, competition with immobilised ligand	1 µM	90
Cc1cnn2ncc(-c3ccnc(N(C)C)n3)c2c1	binding	1 µM	98
FC(F)(F)Oc1cccc(-c2cnc3ccc(-c4ccncc4)nn23)c1	cell-free assay, competition with immobilised ligand	5 µM	100
C[C@@H]1CN(c2cc(-c3n[nH]c4ccc(OC5(C)CC5)cc34)ncn2)C[C@H](C)O1	cell-free assay, competition with immobilised ligand	0.1 µM	84
c1cnn2ncc(-c3ccnc(N4CCC45COC5)n3)c2c1	binding	1 µM	98
COc1ccc2cc(OCC3(C(=O)O)CN(C(=O)c4ccc(F)cc4)C3)ccc2c1	cell-free assay, competition with immobilised ligand	1 µM	100
O=C(c1ccc(Nc2ncc(Cl)c(-c3cc4ccccc4s3)n2)cc1)N1CCC(N2CCCC2)CC1	binding, competition with immobilised ligand	1 µM	100
Cc1cc(-n2nc(Cc3cc(F)cc(C(F)(F)F)c3)nc2C)ccc1C(N)=O	cell-free assay, competition with immobilised ligand	1 µM	100
O=C(Nc1c[nH]nc1C(=O)NC1CCNCC1)c1cc(F)cc(F)c1	binding, competition with immobilised ligand	1 µM	74
